Experimental data from ChEMBL document CHEMBL1155641, “Cytotoxic cembrenolides and steroids from the formosan soft coral Sarcophyton crassocaule” (2000).
In brackets after ≈: the same amount, converted by molar mass.

Legend:
Assay type in all cases: functional
Details in all cases: read-out: ED50 (the source's name)
A549 = test: Cytotoxicity against human A549 cells
Procedure, shortened: (§1)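 Human A549 lung adenocarcinoma and HT-29 colon adenocarcinoma cell lines from the American Type Culture Collection. Cytotoxicity assay run per a previously described procedure.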

HT-29 = test: Cytotoxicity against human HT29 cells; procedure, shortened: as §1
KB = test: Cytotoxicity against human KB cells
Procedure, shortened: (§2)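 Human KB epidermoid carcinoma and mouse P-388 lymphocytic leukemia cells came from an academic laboratory (University of Illinois at Chicago). Cytotoxicity assay run per a previously described procedure.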

P388 = test: Cytotoxicity against mouse P388 cells; procedure, shortened: as §2

Question: What does the source list for `C=C1C(=O)O[C@H]2/C=C(\C)CC[C@H](OC(C)=O)[C@@]3(C)CC[C@H](OO3)/C(C)=C\C[C@@H]12` [DENTICULATOLIDE]?
Answer: EC50 (A549): 6.46 µg/mL (≈ 16.5 µM); EC50 (HT-29): 5.78 µg/mL (≈ 14.8 µM); EC50 (KB): 6.29 µg/mL (≈ 16.1 µM); EC50 (P388): 0.15 µg/mL (≈ 0.384 µM)

Question: For `CC(C)[C@@H](C)CC[C@@H](C)[C@H]1CC[C@H]2[C@@H]3C[C@@H](O)[C@@]4(O)C[C@@H](O)CC[C@]4(C)[C@H]3CC[C@]12C`, which EC50 (A549) is on record?
Answer: 6.26 µg/mL (≈ 14.4 µM)

Question: What about the EC50 (HT-29) of the same compound?
Answer: 8.35 µg/mL (≈ 19.2 µM)

Question: What about the EC50 (KB) of the same compound?
Answer: 5.38 µg/mL (≈ 12.4 µM)

Question: And the EC50 (P388)?
Answer: 0.14 µg/mL (≈ 0.322 µM)

Question: Which results are given for `C=C1C(=O)O[C@@H]2C/C(C)=C/CC/C(C)=C/CC[C@]3(C)O[C@H]3C[C@@H]12` [SARCOCRASSOLIDE]?
Answer: EC50 (A549): 8.31 µg/mL (≈ 26.3 µM); EC50 (HT-29): 7.55 µg/mL (≈ 23.9 µM); EC50 (KB): 9.15 µg/mL (≈ 28.9 µM); EC50 (P388): 0.16 µg/mL (≈ 0.506 µM)

Question: For `CC(=O)OC(C)(C)[C@H](C)CC[C@@H](C)[C@H]1CC[C@H]2[C@@H]3C[C@@H](O)[C@@]4(O)C[C@@H](O)CC[C@]4(C)[C@H]3CC[C@]12C`, which EC50 (A549) is on record?
Answer: 22.4 µg/mL (≈ 45.5 µM)

Question: And the EC50 (HT-29)?
Answer: 4.32 µg/mL (≈ 8.77 µM)

Question: And the EC50 (KB)?
Answer: 26.8 µg/mL (≈ 54.5 µM)

Question: What about the EC50 (P388) of the same compound?
Answer: 3.96 µg/mL (≈ 8.04 µM)

Question: For `C=C1C(=O)O[C@H]2[C@H]1C[C@@H]1O[C@@]1(C)CC/C=C(\C)CC/C=C(\C)[C@@H]2OC(C)=O`, which EC50 (A549) is on record?
Answer: 4.66 µg/mL (≈ 12.4 µM)

Question: And the EC50 (HT-29)?
Answer: 5.67 µg/mL (≈ 15.1 µM)

Question: And the EC50 (KB)?
Answer: 7.39 µg/mL (≈ 19.7 µM)

Question: And the EC50 (P388)?
Answer: 0.38 µg/mL (≈ 1.01 µM)
